Screens as filed in PubChem BioAssay.
Sampled rows, rich in hits. Any-hit rate of the full collection: about 1.4%.
KLK5 inh – human KLK5 protease inhibitors, primary screen, biochemical, 1536-well | Kallikrein-5 (Homo sapiens), Q9Y337 | recombinant hK5, fluorogenic AMC substrate cleavage | inhibition, % at 5 µM | hit rate 0.59% among 210,000;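 active = inhibition of 40% or more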;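 also: 0% = enzyme controls without compound and 100% = no-enzyme blanks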
Thrombin inh – human alpha-thrombin inhibitors, primary screen, counter-screen for coagulation protease inhibitor project, biochemical, 1536-well, fluorogenic AMC substrate. Prothrombin (Homo sapiens), P00734. Boc-VPR-AMC fluorogenic substrate cleavage. inhibition, % at 5 µM. hit rate 0.26% among 220,000;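 active = inhibition at or above 40%; inactive = inhibition below 40%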;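 also: 0% = enzyme with no compound and 100% = wells without enzyme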
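Assay system: human alpha-thrombin enzyme. Reagent: Boc-VPR-AMC substrate, 15 µM final. Compound dosing: one concentration per compound, 5 µM, with 0.2% DMSO. Incubation: room-temperature reaction. Technique: AMC fluorescence, 355/460 nm. Measure: % inhibition relative to enzyme controls and enzyme-free blanks.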
FXIa inh – human FXIa protease inhibitors, primary screen, biochemical, 1536-well; Coagulation factor XI (Homo sapiens), P03951; purified FXIa, Boc-Glu-Ala-Arg-AMC fluorogenic substrate; inhibition, % at 5 µM; hit rate 0.14% among 220,000; AID 798, 2007;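 active = inhibition of at least 40%; inactive = inhibition below 40%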;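 also: fluorescence of freed AMC excited at 355 nm; 0% = enzyme without compound and 100% = no enzyme blank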
FXIIa inh 1536 – human FXIIa protease inhibitors, primary screen, biochemical, 1536-well. purified FXIIa, Boc-QGR-AMC fluorogenic substrate, 2 h. AID 800, 2007. hit rate 0.3% among 220,000. inhibition, % at 5 µM. Coagulation factor XII (Homo sapiens), P00748; in the data active = inhibition above about 40%;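 also: 0% = enzyme with no compound and 100% = blank without enzyme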
Target sequence (P00748 20-372 limits assumed): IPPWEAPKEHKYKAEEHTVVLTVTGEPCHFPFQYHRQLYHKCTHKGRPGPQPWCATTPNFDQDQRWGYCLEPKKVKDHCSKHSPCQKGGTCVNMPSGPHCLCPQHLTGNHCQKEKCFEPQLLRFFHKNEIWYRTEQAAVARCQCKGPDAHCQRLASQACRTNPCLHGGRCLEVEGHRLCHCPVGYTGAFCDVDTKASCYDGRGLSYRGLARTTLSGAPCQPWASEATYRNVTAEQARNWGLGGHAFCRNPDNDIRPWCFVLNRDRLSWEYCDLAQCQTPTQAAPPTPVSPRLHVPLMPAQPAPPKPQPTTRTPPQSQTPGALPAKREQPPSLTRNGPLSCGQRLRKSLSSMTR
Target sequence (P00748 373-615 limits assumed): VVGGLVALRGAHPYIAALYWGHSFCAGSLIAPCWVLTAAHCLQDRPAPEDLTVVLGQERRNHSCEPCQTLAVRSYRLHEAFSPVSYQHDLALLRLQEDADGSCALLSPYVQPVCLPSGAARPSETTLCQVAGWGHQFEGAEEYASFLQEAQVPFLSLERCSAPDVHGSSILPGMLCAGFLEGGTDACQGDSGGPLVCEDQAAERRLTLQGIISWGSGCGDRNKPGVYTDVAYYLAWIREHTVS
Calpain2 inh – inhibitors of pig calpain II, primary screen, biochemical, fluorogenic peptide substrate, 1536-well; purified calpain II, 30 min; hit rate 0.37% among 220,000; inhibition, % at 16 µM;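 active = inhibition above about 50%, limit read from the data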
Starred values were filed as active, the others as inactive; i = inactive; . = no result given.

SMILES | KLK5 inh | Thrombin inh | FXIa inh | FXIIa inh 1536 | Calpain2 inh
CCC(C)NC(=O)c1cnc2n(c1=O)CCS2 (centres undefined) | 0 | -1 | 9 | 17 | 5
CSc1cc(C)n(-c2ccccc2)c(=S)c1C(C)=O | 46* | 20 | 2 | 18 | 16
Cc1nc(Sc2ccccc2)c(C#N)cc1-c1ccccc1 | -15 | -2 | 2 | 18 | 15
Cc1ccc(-c2nnc3n2N=C(c2ccc(Br)cc2)CS3)cc1 | -8 | -6 | 40 | 53* | 0
CC(C)CCN(C)C1CCN(S(=O)(=O)c2cccc(C(F)(F)F)c2)CC1 | 53* | 26 | 4 | -9 | 29
CCOc1ccc(N(CC(=O)Nc2ccccc2C)S(=O)(=O)c2c(C)[nH]c(=O)[nH]c2=O)cc1 | 0 | 3 | 2 | 10 | 23
CC(C)Oc1ccc(N2CC(C(=O)NC3=NCCS3)CC2=O)cc1 (centres undefined) | 18 | 41* | 30 | 29 | 20
CCOC(=O)c1sc2ncn(/N=C/c3ccc(O)cc3)c(=O)c2c1C | 27 | 25 | 49* | 26 | 7
O=C(CC(Nc1ccc(F)cc1)C(=O)O)c1ccccc1 (centres undefined) | 52* | 4 | 1 | 2 | 10
Cc1nc(-c2ccc(S(=O)(=O)Nc3ccc(Br)cc3Cl)s2)cs1 | 0 | -7 | 0 | 5 | 63*
CC(C)Sc1nc2ccccc2n1CC(=O)O | -2 | -8 | -3 | 3 | -29
COC(=O)c1ccccc1NC(=O)CN(C)S(=O)(=O)c1ccc(OC)c(C)c1 | 119* | 2 | -4 | 4 | -11
CC1CCOC2(O1)C(=O)Nc1ccccc12 (centres undefined) | 41* | 22 | 31 | 67* | 12
Nc1ncnc2nc(SCCN3CCCCC3)[nH]c12 | -18 | 76* | -10 | -3 | 6
C=CCNC(=S)N/N=C/c1ccc(C(C)(C)C)cc1 | 5 | 0 | 10 | 15 | 64*
Cc1cc(Cl)ccc1NNC(=O)c1cccs1 | -3 | 3 | 4 | 5 | 4
O=C1C=C(Nc2ccc(O)cc2)C(=O)c2ccccc21 | -4 | 0 | -4 | 9 | 58*
CCOC(=O)c1ccc(-n2c(CN3CCC(O)CC3)nc3ccc([N+](=O)[O-])cc3c2=O)cc1 | 1 | -2 | -2 | 8 | -47
O=C(CSCc1ccccc1)Nc1ccc2c(c1)OCO2 | -16 | -2 | -7 | -3 | 10
Cc1nonc1OCCNCCNc1ccccc1[N+](=O)[O-] | -5 | 6 | 1 | 11 | 5
Cc1ccc(NC(CC(=O)c2ccccc2)c2ccc(F)cc2)cc1 (centres undefined) | 0 | 0 | -1 | 9 | 34
CC(=O)c1ccc(OCC(O)CN2CCC(C)CC2)cc1 (centres undefined) | -7 | -1 | 7 | 11 | 0
CC(C(=O)Nc1ccccc1Oc1ccccc1)c1ccccc1 (centres undefined) | -6 | 2 | 6 | 12 | 52*
Cc1ccc(S(=O)(=O)Oc2ccc(/C=C(/NC(=O)c3ccccc3)C(=O)NC(C)C(=O)O)cc2)cc1 (centres undefined) | 8 | -2 | 2 | 7 | -7
COCCCNC(=S)NNC(=O)c1csc(C)n1 | -12 | -7 | -6 | -1 | 9
SMILES | KLK5 inh | Thrombin inh | FXIa inh | FXIIa inh 1536 | Calpain2 inh
Cc1ccc([N+](=O)[O-])cc1N | -17 | 0 | 13 | 6 | -5
O=C(c1ccc(F)cc1)C1CCN(C(=S)NCC2CCCO2)CC1 (centres undefined) | -6 | -11 | 3 | 8 | -22
COc1ccc(C(=O)NC(=S)Nc2cccc(Cl)c2N2CCOCC2)cc1[N+](=O)[O-] | 42* | 2 | 8 | 15 | -10
COc1ccc(NS(=O)(=O)c2cc(NC(=O)[C@@H](NC(=O)c3ccccc3)C(C)C)ccc2C)cc1 | -14 | -4 | 4 | 12 | -24
CCOC(=O)CSc1nc2sc(C)c(C)c2c(=O)n1C | 3 | -3 | 1 | 3 | -5
O=C(OCc1ccccc1)/C(=C/c1cccc2ccccc12)NC(=O)c1ccccc1 | 47* | 14 | 18 | 18 | 30
COC(=O)c1cc(C(=O)c2ccc(Cl)cc2)n2c(=O)/c(=C\N(C)C)sc12 | -3 | -7 | -2 | 7 | -78
O=C(c1ccco1)N(Cc1ccccc1)c1cccc([N+](=O)[O-])c1 | 2 | -3 | -4 | 5 | 27
